# In PMC7275135 (Applied Microbiology and Biotechnology, 2020):
# Where a SMILES comes first, the peptide text is derived from it.
# Key:
# Gram-positive bacteria = assay: MIC range over the Gram-positive strains; type: cell-based; conditions: S. aureus CVCC 546, S. epidermidis ATCC 12228, S. pneumoniae CVCC 2350, S. suis CVCC 3928
# MEECs = assay: Cytotoxicity, MTT assay; type: cell-based, mouse; conditions: 256 μg/mL, n = 4
# [1] = system: S. epidermidis ATCC 12228; assay: MIC, microtiter plate assay; type: cell-based, Staphylococcus epidermidis; conditions: triplicate
# S. aureus CVCC 546 [2] = assay: S. aureus-induced endometritis model of mice; type: in vivo, mouse; conditions: 10-mg/kg
# [3] = system: LTA-induced cytokines from RAW 264.7; assay: LTA neutralization, cytokine ELISA; type: cell-based, mouse; conditions: RAW 264.7, LTA-stimulated, 25-μg/mL
# S. aureus CVCC 546 [4] = assay: Membrane depolarization, Rhodamine 123 flow cytometry; type: cell-based, Staphylococcus aureus; conditions: 2 h, 10^8 CFU/mL
# [5] = system: intracellular S. aureus CVCC 546; assay: Intracellular antimicrobial activity in MEECs; type: cell-based, Staphylococcus aureus; conditions: 24 h treatment, dose-dependent, colony counting
# Method in brief: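 MEECs in antibiotic-free DMEM, seeded at 2.5 × 10^5 cells/mL and grown 24 h, then infected with an equal volume of S. aureus CVCC 546 (2.5 × 10^7 CFU/mL) for 0.5 h. Extracellular bacteria killed with lysostaphin 50 μg/mL for 1 h, then PBS wash.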
Structure (SMILES),MICs (range over strains) (Gram-positive bacteria),cell viability toward MEECs (MEECs) [%],MICs [1] [µM],histopathology of uteri (H&E) (S. aureus CVCC 546 [2]),IL-10 increased by [3] [%],Rh 123 fluorescence intensity increased by (S. aureus CVCC 546 [4]; 1 × MIC) [%],Rh 123 fluorescence intensity increased by (S. aureus CVCC 546 [4]; 2 × MIC) [%],killing of S. aureus CVCC 546 in MEEC cells [5]
"CC[C@H](C)[C@@H]1NC(=O)[C@@H]2CSSC[C@@H](C(=O)N[C@@H](CCCNC(=N)N)C(=O)N[C@@H](CCCCN)C(=O)O)NC(=O)[C@H](CC(N)=O)NC(=O)[C@@H]3CSSC[C@H](NC(=O)[C@H](C)NC(=O)[C@H](C)NC(=O)[C@H](Cc4c[nH]cn4)NC(=O)CNC(=O)[C@H](C(C)C)NC(=O)[C@H](CCCCN)NC(=O)[C@H](Cc4ccccc4)NC(=O)[C@@H]4CCCN4C(=O)[C@H](CO)NC(=O)[C@H](CC(C)C)NC(=O)[C@H](CC(C)C)NC(=O)[C@H](CC(=O)O)NC(=O)[C@@H](NC(=O)[C@@H](NC(=O)[C@H](C)N)[C@@H](C)O)CSSC[C@H](NC(=O)[C@H](Cc4c[nH]c5ccccc45)NC(=O)CNC(=O)CNC(=O)[C@H](CCCNC(=N)N)NC(=O)[C@H](CCCCN)NC(=O)CNC(=O)[C@H](CCCNC(=N)N)NC(=O)[C@H](C)NC1=O)C(=O)N[C@@H](CC(=O)O)C(=O)N[C@@H](CCCCN)C(=O)N[C@@H](CCCNC(=N)N)C(=O)N[C@@H](C)C(=O)N[C@@H](C(C)C)C(=O)N3)C(=O)N[C@@H](C)C(=O)N[C@@H](C)C(=O)N[C@@H](Cc1c[nH]cn1)C(=O)N2 [DLP4] (HELM PEPTIDE1{A.T.C.D.L.L.S.P.F.K.V.G.H.A.A.C.A.A.H.C.I.A.R.G.K.R.G.G.W.C.D.K.R.A.V.C.N.C.R.K}$PEPTIDE1,PEPTIDE1,3:R3-30:R3|PEPTIDE1,PEPTIDE1,16:R3-36:R3|PEPTIDE1,PEPTIDE1,20:R3-38:R3$$$V2.0; N-terminus assumed)",3.75~14.99 μM,74.14,14.99,–,–,–,–,–
CN[C@H](CC(C)C)C(=O)N[C@H]1C(=O)N[C@@H](CC(N)=O)C(=O)N[C@H]2C(=O)N[C@H]3C(=O)N[C@H](C(=O)N[C@H](C(=O)O)c4cc(O)cc(O)c4-c4cc3ccc4O)[C@H](O)c3ccc(c(Cl)c3)Oc3cc2cc(c3O[C@@H]2O[C@H](CO)[C@@H](O)[C@H](O)[C@H]2O[C@H]2C[C@](C)(N)[C@H](O)[C@H](C)O2)Oc2ccc(cc2Cl)[C@H]1O [vancomycin],–,90.15,–,Only a small amount of scattered inflammatory cells were observed in part of uterus,81.26,23.1,26.6,over 99%
